The values that follow come from PubChem BioAssay.

The nature of assay [1]: inhibitors of TNFa-induced NFkB p65 translocation, primary screen, imaging, HUVEC, MLSMR starter and 10KST1 sets (AID 438;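 active = inhibition above 20% together with a positive visual image hit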;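 also: compound added about 3h40 before a 20 min TNFalpha stimulation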;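 as to inhibition: signal is the nuclear over cytoplasmic p65 intensity ratio per well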). As to conditions: HUVEC TNFa-induced p65 nuclear translocation; cell count: measured here: nuclei count (cytotoxicity indicator), at 2.08 µM; inhibition: at 2 µM, stronger effect = higher value, 0% TNFa-plus-vehicle, 100% no-TNFa wells.
The nature of assay [2]: endothelial E-selectin expression blockers – imaging, HUVEC, immunofluorescence, MLSMR starter and 10KST1 sets, primary screen (AID 487;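 active = visually confirmed hit in the image check and inhibition above 20%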;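 as to inhibition: signal is fraction of cell area covered by stained E-selectin grains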;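 as to nuclei count: 100% = median nuclei count of all wells on the same plate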). As to conditions: HUVEC TNFalpha-induced E-selectin immunofluorescence imaging, at 2 µM; inhibition: stronger effect = higher value; nuclei count: measured here: cell number, toxicity.
Assay [3] in a line: Primary imaging screen for DUSP6 inhibitors that restore phospho-Erk in transfected HeLa cells, chemical complementation (AID 609;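 active = compounds giving at least 50% inhibition in the cell-based MKP-3 phosphatase rescue imaging test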;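 as to inhibition: phospho-Erk level distribution per well compared with pooled transfected vehicle control wells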). As to conditions: HeLa MKP-3 transfected, phospho-Erk imaging KS statistic, at 10 µM, cells stimulated with TPA for 15 min.
Assay [4] deals with Dual specificity protein phosphatase 6 (Homo sapiens) (UniProt Q16828). Described as above. As to conditions: HeLa MKP-3 transfected, phospho-Erk imaging KS statistic; at 10 µM; stronger effect = higher value; cells stimulated with TPA for 15 min.
The target in assay [5] is Voltage-gated potassium channel subunit beta-2 (Rattus norvegicus) (UniProt P62483). Put plainly: inhibitors of rat Kvbeta2 reductase activity – biochemical, NADPH fluorescence, primary screen (AID 622;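 active = fluorescence slope higher than the sample average by over 3 SD, cut at about -0.22 in these data, passing the limit was not always enough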;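 also: slope of raw intensity against log time taken from 70 to 1610 s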). As to conditions: recombinant KvBeta, 4-cyanobenzaldehyde reduction, at 10 µM, stronger effect = higher value.
Assay [6] has the same target. The assay can be described thus: enhancers of rat Kvbeta2 NADPH turnover – biochemical, NADPH fluorescence, primary screen (AID 623;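 active = NADPH fluorescence slope more negative than the mean of all samples by about 3 SD, 99.7% confidence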;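 also: fluorescence intensity change per second fitted from 20 to 320 s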). As to conditions: Recombinant KvBeta, NADPH fluorescence decrease slope, 10 min; at 10 µM; stronger effect = lower value.
Assay [7] addresses Alpha-2C adrenergic receptor (Homo sapiens) (UniProt P18825). Put plainly: compounds altering alpha2C-coupled GIRK flux – cell-based, HEK293 alpha2C/GIRK1/2, thallium flux, primary screen (AID 624).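 Also: slope of fluorescence ratio to pre-addition baseline per second over 15 to 24 s.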 The following applies: thallium flux BTC fluorescence, at 10 µM, actives lie on both sides.
Assay [8] can be described thus: inhibitors of larval lipid processing in zebrafish, primary screen, whole organism, PED6 fluorescence, gall bladder and intestine (AID 686;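 active = a full or partial loss of lipid-probe fluorescence in the fish gall bladder, intestine or both, judged by eye; inactive = no fluorescence loss, or compound toxic to the fish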;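 also: larvae 5 to 7 days old with five fish per well; signal comes from phospholipase A2 cleavage of quenched PED6 carried via bile; overnight exposure to compound and PED6 before scoring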). The following applies: Zebrafish larvae PED6 lipid processing, fluorescence scoring; screened at 20 µM (by protocol). The gist of the method:
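Doses: 20 µM single dose. Test system: live zebrafish larvae aged 5-7 days, whole organism. Quantity: five larvae per well. Measured by: By-eye fluorescence microscopy. Reagent: ingested quenched lipid PED6 at 100 nM. Read-out: visual per-well fluorescence inhibition score. Times: overnight exposure of larvae to compound plus PED6.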

Assay [9] is described as follows: loss of swimming-algae plug formation – whole organism, Chlamydomonas reinhardtii, WT vs cilia-less mutant, absorbance, 96-well, primary screen (AID 463189;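 active = inhibition at or above 50% relative to wild type and mutant plate controls; inactive = inhibition below 50%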;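 also: 0% = wild type cc124 cells in DMSO and 100% = ciliumless bld1 mutant cells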). As to conditions: Chlamydomonas reinhardtii gravitaxis, OD600 absorbance, 2 days; at 10 µM; stronger effect = higher value.
The mark [10] stands for this setting: measured here: cell density z-score.
Where [11] appears, read: measured here: nuclear c-Myc green intensity z-score.
[12] abbreviates: measured here: nuclear pErk red intensity z-score, stronger effect = higher value.

Activity calls are given as the source filed them.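 The calls were made as follows, unless noted: active = fluorescence slope after compound addition differing from the mean of all screened samples at 99.7% confidence, in either direction; inactive = the rest.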

Chain of Alpha-2C adrenergic receptor (Homo sapiens) (P18825 whole entry, looked up): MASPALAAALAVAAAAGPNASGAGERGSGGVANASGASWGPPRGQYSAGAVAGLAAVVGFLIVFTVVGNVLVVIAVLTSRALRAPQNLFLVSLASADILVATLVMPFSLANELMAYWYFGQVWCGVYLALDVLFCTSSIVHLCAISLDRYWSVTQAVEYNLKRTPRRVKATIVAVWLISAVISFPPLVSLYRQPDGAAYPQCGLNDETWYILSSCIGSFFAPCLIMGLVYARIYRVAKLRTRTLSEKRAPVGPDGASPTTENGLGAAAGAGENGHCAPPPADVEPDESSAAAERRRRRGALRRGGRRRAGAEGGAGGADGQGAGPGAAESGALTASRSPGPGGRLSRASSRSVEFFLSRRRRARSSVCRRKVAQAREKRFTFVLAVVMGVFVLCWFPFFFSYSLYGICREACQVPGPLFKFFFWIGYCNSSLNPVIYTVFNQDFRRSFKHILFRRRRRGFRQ
Chain of Dual specificity protein phosphatase 6 (Homo sapiens) (Q16828 whole entry, looked up): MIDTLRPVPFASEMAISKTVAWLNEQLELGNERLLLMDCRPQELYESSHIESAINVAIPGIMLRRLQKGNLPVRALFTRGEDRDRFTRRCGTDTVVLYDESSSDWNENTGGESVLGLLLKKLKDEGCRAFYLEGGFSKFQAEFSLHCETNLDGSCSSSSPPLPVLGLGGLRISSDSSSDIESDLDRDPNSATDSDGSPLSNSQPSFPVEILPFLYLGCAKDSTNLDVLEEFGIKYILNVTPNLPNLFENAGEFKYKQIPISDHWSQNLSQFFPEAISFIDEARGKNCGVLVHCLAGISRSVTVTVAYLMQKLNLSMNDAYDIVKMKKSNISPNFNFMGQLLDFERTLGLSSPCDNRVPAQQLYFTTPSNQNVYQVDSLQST
Chain of Voltage-gated potassium channel subunit beta-2 (Rattus norvegicus) (P62483 whole entry, looked up): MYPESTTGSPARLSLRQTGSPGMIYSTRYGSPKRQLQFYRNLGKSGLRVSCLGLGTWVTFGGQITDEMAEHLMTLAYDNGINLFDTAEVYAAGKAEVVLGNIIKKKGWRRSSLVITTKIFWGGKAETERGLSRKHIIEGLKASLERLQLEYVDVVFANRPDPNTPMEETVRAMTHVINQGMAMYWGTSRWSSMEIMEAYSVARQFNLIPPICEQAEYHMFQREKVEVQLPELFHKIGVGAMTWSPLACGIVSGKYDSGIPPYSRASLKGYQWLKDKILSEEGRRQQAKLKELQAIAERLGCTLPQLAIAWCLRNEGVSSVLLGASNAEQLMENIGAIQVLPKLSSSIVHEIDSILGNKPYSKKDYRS

In general, inhibition refers to the drop in the measured response relative to a control, in per cent. As for `COC(=O)CSc1nnc2n(-c3ccc(OC)cc3)c(=O)c3c4c(sc3n12)CCCCC4`, the cell count in assay [1] stood at 607. Besides, the inhibition in [1] is -2.8% (inactive); in [2], -233% (inactive); in assay [4], 1.04% (inactive); in assay [9], -10.1% (inactive). The nuclei count in assay [2] was 149%. For the same compound, the results for the z-score in [3] (setting [10]), in assay [3] (setting [11]) and in [3] (setting [12]) were -0.0268, 0.911 and -4.12, respectively. Besides, the fluorescence slope in [5] is -0.411 (inactive). The NADPH fluorescence slope in assay [6] is -4.4e-05 (inactive). In addition, in assay [7], the slope is 0.00667 (inactive). In [8], the result was inactive.

Regarding `Clc1cccc(-c2nn3c(-c4cccc(Cl)c4)nnc3s2)c1`, the cell count in assay [1] was 612. Besides, the inhibition is -7.8% (inactive) in assay [1], -20.4% (inactive) in assay [2], -4.27% (inactive) in [4] and 14.4% (inactive) in assay [9]. In [2], this compound displayed a nuclei count of 169%. Further, the z-score in assay [3] (setting [10]) is 1.02; in assay [3] (setting [11]) it was 1.46; in [3] (setting [12]), -0.806. Moreover, in assay [5], the fluorescence slope is -0.412 (inactive). In assay [6], the NADPH fluorescence slope is -0.000162 (inactive). For the same compound, the slope in [7] is 0.00698 (inactive). For the same compound, the call in [8] was inactive.

As for `COCCOC(=O)c1c(C)nc(SCC(=O)Nc2ccc(C)cc2)c(C#N)c1-c1ccco1`, the cell count in assay [1] was found to be 403. Further, the inhibition is 0.9% (inactive) in assay [1], -123% (inactive) in assay [2], -2.59% (inactive) in assay [4] and 7.49% (inactive) in assay [9]. The compound also registered a nuclei count in assay [2] of 124%. Moreover, the z-score is 1.33 in [3] (setting [10]), 0.851 in assay [3] (setting [11]) and -1.03 in assay [3] (setting [12]). Besides, the fluorescence slope in [5] was -0.446 (inactive). The NADPH fluorescence slope in assay [6] is -8.7e-05 (inactive). Further, the slope in assay [7] is 0.00716 (inactive). In assay [8], the compound was called inactive.

For `Cc1coc2c(O)cc3c(c12)OC1(N2CCCCC2)C(=O)NCCCC31` (centres undefined), in [1], the cell count was determined as 537. Besides, the inhibition in [1] was -25.4% (inactive); in [2] it was -78.3% (inactive); in assay [4] it was -15% (inactive); in [9], 19.5% (inactive). In [2], this compound showed a nuclei count of 144%. In addition, the z-score in [3] (setting [10]) is -0.8; in assay [3] (setting [11]) it was 0.13; in assay [3] (setting [12]) it was 2.15. The fluorescence slope in assay [5] was -0.515 (inactive). The NADPH fluorescence slope in assay [6] was -4.3e-05 (inactive). Besides, in assay [7], the slope is 0.00313 (inactive). The result in assay [8] was inactive.

For `CN(C)CCCOC(=O)C1c2ccccc2Oc2ccccc21`, in assay [1], the cell count turned out to be 542. Also, the inhibition was 1.3% (inactive) in assay [1], 31.3% (inactive) in [2], -8.76% (inactive) in assay [4] and 8% (inactive) in assay [9]. The nuclei count in assay [2] is 169%. In addition, the figures for the z-score in assay [3] (setting [10]), in [3] (setting [11]) and in assay [3] (setting [12]) were -1.43, -0.729 and 0.0446, respectively. The fluorescence slope in [5] is -0.329 (inactive). Further, in assay [6], the NADPH fluorescence slope is -1.7e-05 (inactive). In assay [7], the slope is 0.00512 (inactive). Besides, the outcome in [8] was inactive.

For `Clc1ccc(-c2nn3c(-c4cccc(Cl)c4)nnc3s2)cc1`, in [1], the cell count was found to be 603. In addition, the inhibition was -0.1% (inactive) in assay [1], -90.1% (inactive) in assay [2], -2.47% (inactive) in [4] and 33% (inactive) in assay [9]. The compound further displayed a nuclei count in [2] of 150%. In addition, the z-score was -0.779 in [3] (setting [10]), 0.764 in [3] (setting [11]) and -0.704 in assay [3] (setting [12]). Further, the fluorescence slope in assay [5] is -0.42 (inactive). Further, the NADPH fluorescence slope in assay [6] is -9.2e-05 (inactive). Also, the slope in assay [7] was 0.00631 (inactive). Also, the compound was classed as inactive in assay [8].

In the case of `Nc1[nH]nc2nc(NCc3ccccc3)c3c(c12)CCN(Cc1ccccc1)C3`, the cell count in assay [1] stood at 638. For the same compound, the inhibition in [1] is -12.3% (inactive); in assay [2], 20% (inactive); in [4] it was 15.1% (inactive); in assay [9] it was 6.13% (inactive). Also, the nuclei count in assay [2] worked out at 190%. Besides, the z-score is 1.59 in assay [3] (setting [10]), -1.42 in assay [3] (setting [11]) and -0.833 in [3] (setting [12]). Also, in [5], the fluorescence slope was -0.502 (inactive). For the same compound, the NADPH fluorescence slope in [6] was -6.3e-05 (inactive). Moreover, in assay [7], the slope was 0.00406 (inactive). Further, the result in [8] was inactive.

With `CSc1nnc2n(C3CCCCC3)c(=O)c3c4c(sc3n12)CCCC4`, the cell count in assay [1] stood at 609. The inhibition was -10.6% (inactive) in assay [1], -12.8% (inactive) in [2], -2.07% (inactive) in assay [4] and -18.3% (inactive) in assay [9]. Besides, the nuclei count in assay [2] was determined as 111%. In addition, the z-score in assay [3] (setting [10]) is -0.921; in assay [3] (setting [11]), -0.992; in assay [3] (setting [12]) it was -0.882. In [5], the fluorescence slope is -0.502 (inactive). In assay [6], the NADPH fluorescence slope was -0.000304 (inactive). The slope in [7] is 0.0054 (inactive). In addition, in assay [8], the compound was called inactive.

As to `O=S(=O)(c1ccc(Cl)cc1)N1CCC(N2CCCCCC2)CC1`, the cell count in assay [1] is 450. The inhibition in [1] is -23.8% (inactive); in assay [2], -135% (inactive); in assay [4], 11% (inactive); in assay [9], 121% (active). The nuclei count in [2] was found to be 160%. Besides, the z-score in assay [3] (setting [10]) was -0.279; in assay [3] (setting [11]), -1.42; in assay [3] (setting [12]) it was 0.26. Moreover, the fluorescence slope in assay [5] was -0.321 (inactive). Besides, the NADPH fluorescence slope in assay [6] was 6.3e-06 (inactive). Besides, in assay [7], the slope was 0.0047 (inactive). In addition, the compound was classed as inactive in assay [8].

As for `CCOc1ccc(-c2nnc3sc(-c4ccccc4OC)nn23)cc1`, in assay [1], the cell count amounted to 613. Further, the inhibition in assay [1] was -5.4% (inactive); in assay [2], 36% (inactive); in assay [4], -9.66% (inactive); in assay [9], 0.927% (inactive). Further, in assay [2], the nuclei count was 174%. In addition, the z-score is -0.391 in [3] (setting [10]), 2.01 in assay [3] (setting [11]) and -1.56 in assay [3] (setting [12]). In addition, the fluorescence slope in [5] is -0.403 (inactive). Besides, the NADPH fluorescence slope in assay [6] was -0.000132 (inactive). Also, in assay [7], the slope was 0.00485 (inactive). For the same compound, in assay [8], the compound was classed as inactive.

Consider `c1coc(-c2nnc3sc(C4CCCCC4)nn23)c1`, for which, in [1], the cell count worked out at 653. The inhibition in assay [1] was -0.1% (inactive); in assay [2], -85.2% (inactive); in assay [4], 1.12% (inactive); in assay [9], 77.6% (active). For the same compound, in assay [2], the nuclei count was 170%. The z-score in assay [3] (setting [10]) was -0.617; in assay [3] (setting [11]), -0.759; in [3] (setting [12]), -0.627. In addition, the fluorescence slope in [5] is -0.451 (inactive). For the same compound, the NADPH fluorescence slope in assay [6] was -0.000143 (inactive). Besides, in assay [7], the slope is 0.00424 (inactive). In [8], the compound was classed as inactive.

As to `Cc1cc(C)c(-n2c(O)c(C=NCCN3CCOCC3)c(=O)[nH]c2=O)c(C)c1`, in assay [1], the cell count is 594. For the same compound, the inhibition in assay [1] was 6.5% (inactive); in [2], 19% (inactive); in [4], 14% (inactive); in assay [9] it was 0.886% (inactive). In assay [2], the nuclei count came out at 152%. For the same compound, the z-score in assay [3] (setting [10]) was 0.606; in assay [3] (setting [11]), -1.55; in [3] (setting [12]) it was -1.1. Also, the fluorescence slope in [5] was -0.334 (inactive). Moreover, the NADPH fluorescence slope in [6] is -5e-07 (inactive). In addition, the slope in assay [7] is 0.00437 (inactive). In addition, in [8], the call was inactive.

Consider `Cc1onc(-c2ccccc2Cl)c1C(=O)N1CCN(c2nc3ccccc3s2)CC1`, for which, in assay [1], the cell count came out at 340. Besides, the inhibition was -8.1% (inactive) in [1], -48.8% (inactive) in assay [2], 25.4% (inactive) in assay [4] and 13% (inactive) in assay [9]. The compound also registered a nuclei count in assay [2] of 168%. Besides, the z-score was 1.76 in assay [3] (setting [10]), -0.608 in assay [3] (setting [11]) and -1.2 in [3] (setting [12]). In addition, the fluorescence slope in [5] was -0.417 (inactive). The NADPH fluorescence slope in assay [6] is -0.000136 (inactive). Moreover, the slope in assay [7] was 0.00481 (inactive). Also, in [8], the result was inactive.
